A short description of data set [1]: Deacylation rate constant(Kd fast) was determined by proflavin displacement assay. The procedure, abridged: (§1)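 Proflavin displacement: ester 90 μM (from DMSO) added to α-chymotrypsin 90 μM and proflavin 9 μM (final) in 0.1 M phosphate pH 7.2 at 25 °C. Return of A466 was followed, and the slope of semilog absorbance versus time gave kd. Racemic esters gave biphasic curves yielding kd(fast) and kd(slow), and their ratio approximates deacylation enantioselectivity.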

Data set [2] is described as follows: Deacylation rate constant(Kd slow) was determined by proflavin displacement assay. The procedure, abridged:
as §1

Data set [3] is described as follows: kd ratio measured as the kd(fast)/kd(slow) values. In kind it is ADME. Summed up: as §1
A short description of data set [4]: Second order rate constant for acylation( ka/Ks). In kind it is ADME. The procedure, abridged:
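Competitive substrate assay with α-chymotrypsin (25 nM, active-site titrated) in 0.1 M phosphate buffer pH 7.2, 25 °C. MeO-Suc-Ala-Ala-Pro-Phe pNA was at 128 μM with ester at 10–350 μM, DMSO present. A410 followed for up to 300 s, and k_obs came from semilog plots in triplicate. ka and KS were obtained from I0/k_obs versus I0 by Main's equation (KM 50 μM).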

Data set [5] is described as follows: Acylation rate constant was determined.
A short description of data set [6]: Binding constant of the compound.

`N#CCC(CC(=O)Oc1ccc([N+](=O)[O-])cc1)c1ccccc1` (stereo not given): the results for the Kd in data set [1] and in data set [2] were 9 min⁻¹ and 0.035 min⁻¹, respectively. The Ratio in data set [3] came out at 257.

Consider `C=C(C)C[C@H](CC(=O)O)c1ccccc1`, for which the Kd in data set [2] amounted to 0.0023 min⁻¹.

As to `CC(=O)C[C@@H](CC(=O)Oc1ccc(C#N)cc1)c1ccccc1`, the Ratio in data set [4] worked out at 11000 M⁻¹ s⁻¹. In data set [5], the Ka came out at 58 min⁻¹. This compound also showed a Ks in data set [6] of 91 µM.

On to `CC(=O)C[C@H](CC(=O)Oc1ccc(C#N)cc1)c1ccccc1`, for which, in data set [4], the Ratio was found to be 2000 M⁻¹ s⁻¹. Further, the Ka in data set [5] was determined as 73 min⁻¹. This compound registered a Ks in data set [6] of 630 µM.

As to `CC(=O)CC(CC(=O)Oc1ccc([N+](=O)[O-])cc1)c1ccccc1` (stereo not given), the Kd in data set [1] was determined as 0.15 min⁻¹; in data set [2], 0.0036 min⁻¹. Also, the Ratio in data set [3] was 42.

`O=CCC(CC(=O)Oc1ccc([N+](=O)[O-])cc1)c1ccccc1` (stereo not given): the figures for the Kd in data set [1] and in data set [2] were 0.9 min⁻¹ and 0.005 min⁻¹, respectively. In addition, the Ratio in data set [3] came out at 180.

For `CC(C)CC(CC(=O)Oc1ccc([N+](=O)[O-])cc1)c1ccccc1` (stereo not given), the Kd in data set [1] and in data set [2] was 0.096 min⁻¹ throughout.

Turning to `CC(=O)OC(CC(=O)Oc1ccc([N+](=O)[O-])cc1)c1ccccc1` (stereo not given), the values for the Kd in data set [1] and in data set [2] were 0.067 min⁻¹ and 0.01 min⁻¹, respectively. In data set [3], the Ratio worked out at 7.

With `CC(=O)N[C@@H](CC(=O)Oc1ccc([N+](=O)[O-])cc1)c1ccccc1`, the Kd in data set [1] was 1.57 min⁻¹; in data set [2], 0.02 min⁻¹. Besides, the Ratio in data set [3] worked out at 785.

Take `O=C1CC(c2ccccc2)CC(=O)O1`: the Kd in data set [1] and in data set [2] was 0.204 min⁻¹ each time.

`O=C(CCc1ccccc1)Oc1ccc([N+](=O)[O-])cc1`: the Kd in data set [1] and in data set [2] was 15 min⁻¹ in each case.

As for `COC(=O)CC(CC(=O)Oc1ccc([N+](=O)[O-])cc1)c1ccccc1` (stereo not given), the Kd was found to be 2.34 min⁻¹ in data set [1] and 0.048 min⁻¹ in data set [2]. In addition, the Ratio in data set [3] was 49.

As to `O=C(CC(NC(=O)c1ccccc1)c1ccccc1)Oc1ccc([N+](=O)[O-])cc1` (stereo not given), the results for the Kd in data set [1] and in data set [2] were 30 min⁻¹ and 0.025 min⁻¹, respectively. The Ratio in data set [3] came out at 1200.

Take `CCC(=O)NC(CC(=O)Oc1ccc([N+](=O)[O-])cc1)c1ccccc1` (stereo not given): the Kd in data set [1] turned out to be 4.35 min⁻¹; in data set [2], 0.0029 min⁻¹. Moreover, the Ratio in data set [3] was 1500.

As to `C=C(C)C[C@@H](CC(=O)Oc1ccc([N+](=O)[O-])cc1)c1ccccc1`, the Kd in data set [1] worked out at 0.172 min⁻¹. The Ratio in data set [3] is listed as 3.

In the case of `O=CNC(CC(=O)Oc1ccc([N+](=O)[O-])cc1)c1ccccc1` (stereo not given), the Kd was 3.58 min⁻¹ in data set [1] and 0.039 min⁻¹ in data set [2]. The Ratio in data set [3] is reported as 92.

`C=C(C)C[C@H](CC(=O)Oc1ccc([N+](=O)[O-])cc1)c1ccccc1`: the Kd in data set [2] was 0.067 min⁻¹. Also, the Ratio in data set [3] was determined as 3.

Take `O=C(CC(NC(=O)C(F)(F)F)c1ccccc1)Oc1ccc([N+](=O)[O-])cc1` (stereo not given): the Kd in data set [1] and in data set [2] was 0.0063 min⁻¹ each time.

With `NC(=O)CC(CC(=O)Oc1ccc([N+](=O)[O-])cc1)c1ccccc1` (stereo not given), the Kd was 0.154 min⁻¹ in data set [1] and 0.005 min⁻¹ in data set [2]. For the same compound, the Ratio in data set [3] was found to be 31.

In the case of `C=C(C)CC(CC(=O)Oc1ccc([N+](=O)[O-])cc1)c1ccccc1` (stereo not given), the Kd in data set [1] and in data set [2] was 0.162 min⁻¹ in each case.

For `C=C1C[C@H](c2ccccc2)CC(=O)O1` (stereo in doubt; 1 (R)), the Ratio in data set [4] was 12000 M⁻¹ s⁻¹. The Kd in data set [2] came to 0.0029 min⁻¹. Also, in data set [5], the Ka stood at 35 min⁻¹. Also, the Ks in data set [6] was found to be 51 µM.

Take `C=C1C[C@H](c2ccccc2)CC(=O)O1` (stereo in doubt; 1 (S)): the Ratio in data set [4] was found to be 38000 M⁻¹ s⁻¹; in data set [3], 59. In data set [1], this compound displayed a Kd of 0.17 min⁻¹. This compound gave a Ka in data set [5] of 17 min⁻¹. In addition, the Ks in data set [6] is 8 µM.

The values above are taken from ChEMBL document CHEMBL1125629, “Beta-substituted beta-phenylpropionyl chymotrypsins. Structural and stereochemical features in stable acyl enzymes” (J Med Chem, 1991).
